Structures are written as SMILES. Activity calls are given as the source filed them.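 The calls were made as follows, unless noted: active = Her2 level under about 52% in both replicate screens, with viability over 70% of control (limit read from the data); inconclusive = Her2 under the limit in one screen only, or viability under 70%; inactive = Her2 level above the set limit.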

Experiment [1] is described as follows: Her2 expression decrease, cell viability multiplex – SKBR3 breast tumor cells, AlphaScreen, ATP viability, primary screen (AID 461).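 As to Her2 level: lower value means less Her2 protein in the cells.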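 As to viability: percent of carrier control wells set as 100% viability.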 To be noted: SKBR3 Her2 protein level, 18-24 h, measured here: SKBR3 viability, ATP luminescence, at 10 µM.
Experiment [2] deals with Receptor tyrosine-protein kinase erbB-2 (Homo sapiens) (UniProt P04626). Described as above. To be noted: 18-24 h, at 10 µM, stronger effect = lower value.
Sequence of Receptor tyrosine-protein kinase erbB-2 (Homo sapiens) (P04626 whole entry, looked up): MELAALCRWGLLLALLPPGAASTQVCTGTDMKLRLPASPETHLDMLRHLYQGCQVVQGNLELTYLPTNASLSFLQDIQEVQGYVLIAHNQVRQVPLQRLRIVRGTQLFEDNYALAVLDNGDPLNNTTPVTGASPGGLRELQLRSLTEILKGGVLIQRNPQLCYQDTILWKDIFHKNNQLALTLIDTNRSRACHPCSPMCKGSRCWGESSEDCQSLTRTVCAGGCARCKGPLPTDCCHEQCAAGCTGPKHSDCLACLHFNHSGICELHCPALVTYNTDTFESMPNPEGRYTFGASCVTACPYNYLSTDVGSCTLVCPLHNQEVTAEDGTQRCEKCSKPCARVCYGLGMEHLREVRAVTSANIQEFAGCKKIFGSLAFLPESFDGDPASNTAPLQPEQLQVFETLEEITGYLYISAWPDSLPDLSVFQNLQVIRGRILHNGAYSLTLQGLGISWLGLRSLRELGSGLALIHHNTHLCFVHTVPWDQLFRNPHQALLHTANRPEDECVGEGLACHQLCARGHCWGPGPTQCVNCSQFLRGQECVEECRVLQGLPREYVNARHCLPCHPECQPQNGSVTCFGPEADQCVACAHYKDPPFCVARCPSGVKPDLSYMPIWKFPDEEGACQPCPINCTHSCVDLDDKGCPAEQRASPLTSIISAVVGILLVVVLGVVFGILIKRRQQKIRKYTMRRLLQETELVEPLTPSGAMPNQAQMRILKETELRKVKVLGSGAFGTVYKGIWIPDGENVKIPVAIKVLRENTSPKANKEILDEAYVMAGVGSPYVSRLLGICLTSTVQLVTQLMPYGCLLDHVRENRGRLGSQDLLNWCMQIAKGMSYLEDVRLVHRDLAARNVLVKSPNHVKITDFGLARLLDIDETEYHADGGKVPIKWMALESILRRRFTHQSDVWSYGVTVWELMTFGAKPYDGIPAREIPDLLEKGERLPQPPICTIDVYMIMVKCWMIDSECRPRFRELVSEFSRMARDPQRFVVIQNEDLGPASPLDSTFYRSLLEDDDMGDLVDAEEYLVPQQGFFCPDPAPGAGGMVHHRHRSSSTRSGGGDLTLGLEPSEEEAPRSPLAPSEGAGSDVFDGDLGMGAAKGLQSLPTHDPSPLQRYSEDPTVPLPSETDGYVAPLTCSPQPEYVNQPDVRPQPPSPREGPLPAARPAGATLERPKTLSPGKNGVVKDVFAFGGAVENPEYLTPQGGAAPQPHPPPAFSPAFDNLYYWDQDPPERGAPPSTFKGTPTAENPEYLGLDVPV
Experiment [3] can be described thus: reduced viability of SK-BR-3 breast cancer cells – cell-based, 24 h, human, pilot screen (AID 572;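 active = viability at or below 10% of carrier control in both of two separate runs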;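 also: compound exposure lasted between 18 and 24 h rather than exactly 24 h; 100% = carrier-treated control wells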). To be noted: SK-BR-3 viability, CellTiter-Glo luminescence, at 10 µM, stronger effect = lower value.
A short description of experiment [4]: HUVEC growth inhibition – cell-based, human, primary screen (AID 575;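 active = viability at or below 30% in both replicate assays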;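 also: 100% = median of untreated cell wells with 0.1% DMSO on each plate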). To be noted: HUVEC proliferation, CellTiter-Glo luminescence, 72 h; at 10 µM; stronger effect = lower value. Summed up: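 system = HUVEC primary cells | amount = 1250 cells/well | buffer or medium = supplemented EBM, 2% fetal bovine serum | dosing = single-point 10 µM, DMSO 0.1% final | times = 72 h compound incubation | detection = CTG luminescence | read-out = % viability relative to median vehicle-well signal on each plate | control set = vehicle and MePR control wells | format = collagen-coated 384-well format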

Experiment [5] in a line: H69AR cell proliferation blockers – human, duplicate replicates, primary screen (AID 580;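 active = viability at or under a set limit in both replicates, limit being median viability minus 3 SD, cut at about 48% in these data, passing the limit was not always enough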;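 also: 100% = mean luminescence of untreated wells and 0% = no signal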). To be noted: H69AR lung tumor cells viability, ATP luminescence, 72 h; at 10 µM; stronger effect = lower value.
The nature of experiment [6]: MRP1 drug-resistance reversers in H69AR cells – cell-based, doxorubicin co-treatment, pilot screen (AID 601;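 active = viability loss from added drug above about 55%, and viability with drug at most 40%, in both replicates, limit read from the data, passing the limit was not always enough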). To be noted: CellTiter-Glo, 72 h, at 10 µM; for differential viability (reversal): stronger effect = higher value.
Experiment [7] can be described thus: yeast transport mutant growth inhibition pilot in 384-well plates, post-Golgi transport modulator project (AID 636; in the data active = inhibition above about 31%). To be noted: absorbance 615 nm, about 18 h, stronger effect = higher value.
Experiment [8] is described as follows: growth suppression of yeast trafficking mutant, preliminary HTS, modulators of trafficking downstream of Golgi apparatus project, 1536-format plate, OD 615 nm (AID 637; in the data active = inhibition above about 30%). To be noted: yeast transport mutant growth, absorbance 615 nm, 18 h; stronger effect = higher value.
Where [9] appears, read: H69AR cells + 2 uM doxorubicin, measured here: viability with 2 uM doxorubicin, stronger effect = lower value.
[10] abbreviates: H69AR cells, compound alone cytotoxicity.

For the compound `CCOc1ccc(N(CC)C(=O)COc2cc(=O)n(C)c3ccccc23)cc1`, the viability in experiment [1] is 84.5%; in experiment [3], 84.5% (inactive); in experiment [4] it was 93.6% (inactive); in experiment [5], 86.1% (inactive); in experiment [6] (setting [9]), 88.6%; in experiment [6] (setting [10]), 86.1%. Besides, in experiment [2], the Her2 level is 86% (inactive). Further, in experiment [6] (H69AR cells + 2 uM doxorubicin), the differential viability (reversal) is -2.48% (inactive). The inhibition in experiment [7] is -3.07% (inactive); in experiment [8] it was 0.98% (inactive).

Take `CC1(C)CC(=O)C(C#N)=C(NCCCO)C1`: the viability in experiment [1] is 99.5%; in experiment [3], 99.5% (inactive); in experiment [4] it was 91.5% (inactive); in experiment [5] it was 100% (inactive); in experiment [6] (setting [9]), 103%; in experiment [6] (setting [10]), 100%. Besides, in experiment [2], the Her2 level was 98.5% (inactive). Further, the differential viability (reversal) in experiment [6] (H69AR cells + 2 uM doxorubicin) was -2.31% (inactive). Also, the inhibition in experiment [7] is -1.2% (inactive); in experiment [8], 0.97% (inactive).

Take `COc1ccc(OC)c(S(=O)(=O)N2CCC(C(=O)NCC3CCCO3)CC2)c1` (stereo not given): the viability in experiment [1] is 101%; in experiment [3], 101% (inactive); in experiment [4], 106% (inactive); in experiment [5], 98.9% (inactive); in experiment [6] (setting [9]) it was 90.2%; in experiment [6] (setting [10]), 98.9%. Also, the Her2 level in experiment [2] was 84.5% (inactive). In addition, the differential viability (reversal) in experiment [6] (H69AR cells + 2 uM doxorubicin) is 8.66% (inactive). For the same compound, the inhibition in experiment [7] is -6.27% (inactive); in experiment [8], -3.49% (inactive).

Regarding `CCCCN(CC)CCCNC(=O)CS(=O)(=O)Cc1nc(-c2cccc(OC)c2)oc1C`, the viability was 92% in experiment [1]; 92% (inactive) in experiment [3]; 80.1% (inactive) in experiment [4]; 97.2% (inactive) in experiment [5]; 86.7% in experiment [6] (setting [9]); 97.2% in experiment [6] (setting [10]). Further, the Her2 level in experiment [2] is 112% (inactive). Moreover, the differential viability (reversal) in experiment [6] (H69AR cells + 2 uM doxorubicin) is 10.4% (inactive). Also, the inhibition was 0.66% (inactive) in experiment [7] and -11.3% (inactive) in experiment [8].

As for `COc1ccc(S(=O)(=O)n2nc(OC(=O)c3ccc(C)cc3)cc2N)cc1`, the viability is 92.5% in experiment [1]; 92.5% (inactive) in experiment [3]; 91.6% (inactive) in experiment [4]; 97.7% (inactive) in experiment [5]; 105% in experiment [6] (setting [9]); 97.7% in experiment [6] (setting [10]). Also, the Her2 level in experiment [2] was 72% (inactive). In addition, the differential viability (reversal) in experiment [6] (H69AR cells + 2 uM doxorubicin) was -7.45% (inactive). Also, the inhibition in experiment [7] was -4.47% (inactive); in experiment [8], -5.67% (inactive).

As to `CCOC(=O)c1cccc(NC(=O)CSc2nnc(-c3cccnc3)n2CC)c1`, the viability is 88.5% in experiment [1]; 88.5% (inactive) in experiment [3]; 101% (inactive) in experiment [4]; 109% (inactive) in experiment [5]; 95.2% in experiment [6] (setting [9]); 109% in experiment [6] (setting [10]). Also, the Her2 level in experiment [2] is 95% (inactive). In addition, the differential viability (reversal) in experiment [6] (H69AR cells + 2 uM doxorubicin) was 13.3% (inactive). For the same compound, the inhibition is -4.67% (inactive) in experiment [7] and 0% (inactive) in experiment [8].

`O=C(Nc1cccc(C(F)(F)F)c1)c1ccco1`: the viability was 129% in experiment [1]; 129% (inactive) in experiment [3]; 95.9% (inactive) in experiment [4]; 103% (inactive) in experiment [5]; 84% in experiment [6] (setting [9]); 103% in experiment [6] (setting [10]). The Her2 level in experiment [2] is 79.5% (inactive). Besides, the differential viability (reversal) in experiment [6] (H69AR cells + 2 uM doxorubicin) was 19.4% (inactive). The inhibition in experiment [7] is -5.33% (inactive); in experiment [8], 8.52% (inactive).

With `CCc1ccc(C=NC23CN4CN(CN(C4)C2)C3)s1`, the viability in experiment [1] was 108%; in experiment [3] it was 108% (inactive); in experiment [4], 95.2% (inactive); in experiment [5] it was 105% (inactive); in experiment [6] (setting [9]), 95.2%; in experiment [6] (setting [10]), 105%. Moreover, the Her2 level in experiment [2] is 114% (inactive). The differential viability (reversal) in experiment [6] (H69AR cells + 2 uM doxorubicin) was 9.64% (inactive). The results for the inhibition in experiment [7] and in experiment [8] were 1.17% (inactive) and -3.61% (inactive), respectively.

Turning to `CC1CCC(C(=O)NC(C(=O)NCCN2CCC(C)CC2)C(C)C)CC1` (stereo not given), the viability in experiment [1] is 126%; in experiment [3], 126% (inactive); in experiment [4], 87.6% (inactive); in experiment [5], 81.3% (inactive); in experiment [6] (setting [9]), 87.9%; in experiment [6] (setting [10]) it was 81.3%. Moreover, the Her2 level in experiment [2] was 107% (inactive). Besides, in experiment [6] (H69AR cells + 2 uM doxorubicin), the differential viability (reversal) is -6.62% (inactive). For the same compound, the results for the inhibition in experiment [7] and in experiment [8] were -1.04% (inactive) and 13.9% (inactive), respectively.

Take `Cc1nc2scc(-c3cccs3)c2c(=O)n1-n1cccc1`: the viability was 92% in experiment [1]; 92% (inactive) in experiment [3]; 82.3% (inactive) in experiment [4]; 99.3% (inactive) in experiment [5]; 84.8% in experiment [6] (setting [9]); 99.3% in experiment [6] (setting [10]). The Her2 level in experiment [2] was 107% (inactive). Moreover, in experiment [6] (H69AR cells + 2 uM doxorubicin), the differential viability (reversal) is 14.4% (inactive). Besides, the inhibition in experiment [7] is -1.79% (inactive); in experiment [8] it was -7.83% (inactive).

For `O=C(O)COc1ccc2occ(C(=O)c3ccccc3)c2c1`, the viability is 102% in experiment [1]; 102% (inactive) in experiment [3]; 100% (inactive) in experiment [4]; 93.9% (inactive) in experiment [5]; 92.9% in experiment [6] (setting [9]); 93.9% in experiment [6] (setting [10]). Also, in experiment [2], the Her2 level was 95.5% (inactive). In addition, the differential viability (reversal) in experiment [6] (H69AR cells + 2 uM doxorubicin) was 1.01% (inactive). Further, the values for the inhibition in experiment [7] and in experiment [8] were -3.55% (inactive) and 7.21% (inactive), respectively.

On to `CCCn1nnnc1SCC(=O)c1ccc2c(c1)OCCO2`, for which the viability in experiment [1] was 90%; in experiment [3] it was 90% (inactive); in experiment [4] it was 110% (inactive); in experiment [5] it was 106% (inactive); in experiment [6] (setting [9]), 92.8%; in experiment [6] (setting [10]), 106%. In addition, in experiment [2], the Her2 level is 108% (inactive). Moreover, the differential viability (reversal) in experiment [6] (H69AR cells + 2 uM doxorubicin) is 13.4% (inactive). In addition, the inhibition in experiment [7] is 2.67% (inactive); in experiment [8] it was 10.7% (inactive).

In the case of `CCOC(=O)c1c(NC(=O)c2ccn(CC)n2)sc2c1CCCC2`, the viability in experiment [1] is 88%; in experiment [3], 88% (inactive); in experiment [4], 75.5% (inactive); in experiment [5], 77.2% (inactive); in experiment [6] (setting [9]), 92.2%; in experiment [6] (setting [10]), 77.2%. Besides, the Her2 level in experiment [2] is 70% (inactive). In experiment [6] (H69AR cells + 2 uM doxorubicin), the differential viability (reversal) is -15% (inactive). Also, the inhibition was -4.74% (inactive) in experiment [7] and 1.67% (inactive) in experiment [8].

In the case of `CCCN(CCC)C(=O)CSc1nc2ccccc2c(=O)n1C1CCCC1`, the viability in experiment [1] was 136%; in experiment [3], 136% (inactive); in experiment [4], 87.2% (inactive); in experiment [5], 66.7% (inactive); in experiment [6] (setting [9]), 56.3%; in experiment [6] (setting [10]), 66.7%. Besides, the Her2 level in experiment [2] is 60.5% (inactive). Besides, the differential viability (reversal) in experiment [6] (H69AR cells + 2 uM doxorubicin) is 10.4% (inactive). The results for the inhibition in experiment [7] and in experiment [8] were -3.68% (inactive) and -2.54% (inactive), respectively.

As to `COC(=O)C1=C(C)NC(=O)C1(NC(=O)c1cccnc1)C(F)(F)F` (stereo not given), the viability in experiment [1] is 126%; in experiment [3], 126% (inactive); in experiment [4], 99.4% (inactive); in experiment [5], 103% (inactive); in experiment [6] (setting [9]), 88.7%; in experiment [6] (setting [10]) it was 103%. The Her2 level in experiment [2] was 96.5% (inactive). In experiment [6] (H69AR cells + 2 uM doxorubicin), the differential viability (reversal) was 14% (inactive). Further, the inhibition was -2.5% (inactive) in experiment [7] and 0.55% (inactive) in experiment [8].
